Reference: ChEMBL document CHEMBL1150817, “Annomolin and annocherimolin, new cytotoxic annonaceous acetogenins from Annona cherimolia seeds” (J Nat Prod, 2001)
Values after ≈ are worked out from the molar mass of the structure shown.

Experiments:
[1] = tested on: HT-29; assay: Cytotoxicity against human HT-29 cells after 7 days by MTT assay; format: functional
Summary of the method: (§1)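 Seven-day in vitro MTT assay run at the Purdue Cancer Center cell culture laboratory under standard protocols. Cell lines were A-549 lung carcinoma, MCF-7 breast carcinoma, HT-29 colon adenocarcinoma, A-498 kidney carcinoma, PC-3 prostate adenocarcinoma and MIA PaCa-2 pancreatic carcinoma. Adriamycin served as the positive control.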

[2] = tested on: A498; assay: Cytotoxicity against human A498 cells after 7 days by MTT assay; format: functional; details: for EC50: Homo sapiens, A498, 168 h, read-out: ED50 (the source's name); summary of the method: as §1
[3] = tested on: A549; assay: Cytotoxicity against human A549 cells after 7 days by MTT assay; format: functional; details: A549, 168 h, read-out: ED50 (the source's name); summary of the method: as §1
[4] = tested on: MIA PaCa-2; assay: Cytotoxicity against human MIAPaCa2 cells after 7 days by MTT assay; format: functional; details: for EC50: Homo sapiens, MIA PaCa-2, 168 h, read-out: ED50 (the source's name); summary of the method: as §1
[5] = Toxicity to Artemia salina; format: organism-based; details: in vivo
Summary of the method: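 Brine shrimp lethality test (BST) on larvae, run routinely on extracts, fractions and isolated compounds during activity-directed fractionation.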

[6] = tested on: PC-3; assay: Cytotoxicity against human PC3 cells after 7 days by MTT assay; format: functional; details: for EC50: Homo sapiens, PC-3, 168 h, read-out: ED50 (the source's name); summary of the method: as §1
[7] = tested on: MCF7; assay: Cytotoxicity against human MCF7 cells after 7 days by MTT assay; format: functional; summary of the method: as §1

SMILES | ED50 [1] | ED50 [2] | EC50 [3] | EC50 [4] | LC50 [5] | ED50 [6] | ED50 [7] | EC50 [2] | ED50 [4] | EC50 [6] | EC50 ([1]; Homo sapiens, HT-29, 168 h, read-out: ED50 (the source's name)) | EC50 ([7]; Homo sapiens, MCF7, 168 h, read-out: ED50 (the source's name))
CCCCCCCCCCCCCC[C@H](O)[C@@H]1CC[C@@H](CCCCC[C@@H](O)[C@H](O)CC[C@@H](O)CC2=C[C@H](C)OC2=O)O1 [ANNOMOLIN] | 8.92 ×10⁻⁵ ug/ml | 6.88 ×10⁻⁴ ug/ml | 2.37 µg/mL (≈ 3.97 µM) | 2.18 µg/mL (≈ 3.65 µM) | 0.0094 µg/mL (≈ 0.0157 µM) | 5.39 ×10⁻⁶ ug/ml | 1.15 ×10⁻⁴ ug/ml |  |  |  |  | 
CCCCCCCCCCCC/C=C\CC[C@@H](O)[C@H]1CC[C@H]([C@H](O)CCCC(O)CCCC[C@@H](O)CC2=C[C@H](C)OC2=O)O1 (stereo not given in full) [ANNOCHERIMOLIN] | 2.49 ×10⁻⁶ ug/ml |  | 1.56 µg/mL (≈ 2.5 µM) |  | 0.0058 µg/mL (≈ 0.00931 µM) |  | 4.06 ×10⁻⁶ ug/ml | 0.153 µg/mL (≈ 0.246 µM) | 1.2 ×10⁻⁵ ug/ml | 1.02 µg/mL (≈ 1.64 µM) |  | 
COc1cccc2c1C(=O)c1c(O)c3c(c(O)c1C2=O)C[C@@](O)(C(=O)CO)C[C@@H]3O[C@H]1C[C@H](N)[C@H](O)[C@H](C)O1 [DOXORUBICIN] |  |  | 0.00113 µg/mL (≈ 0.00208 µM) | 0.00262 µg/mL (≈ 0.00482 µM) |  |  |  | 0.00226 µg/mL (≈ 0.00416 µM) |  | 0.0502 µg/mL (≈ 0.0924 µM) | 0.0128 µg/mL (≈ 0.0235 µM) | 0.0182 µg/mL (≈ 0.0335 µM)
